Experimental data from ChEMBL document CHEMBL1649438, “Activities of ceftobiprole and other cephalosporins against extracellular and intracellular (THP-1 macrophages and keratinocytes) forms of methicillin-susceptible and methicillin-resistant Staphylococcus aureus” (Antimicrob Agents Chemother, 2009).
Values after ≈ are worked out from the molar mass of the structure shown.

What was measured:
Staphylococcus aureus [1] = test: Antimicrobial activity against methicillin-susceptible Staphylococcus aureus ATCC 25923 infected in human keratinocytes assessed as bacterial count per mg of cell protein at low extracellular compound concentration after 24 hrs; assay type: functional
How it was run: (§1)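 Primary human skin keratinocytes were grown in defined keratinocyte serum-free medium and infected with S. aureus to 1.5 × 10^6 to 3.0 × 10^6 CFU/mg cell protein. Cells were exposed 24 h to increasing extracellular concentrations. Response was the log10 CFU change from the postphagocytosis inoculum, fitted by a Hill equation with slope 1. Cs is the concentration giving CFU equal to the original inoculum, found by graphical interpolation.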

Staphylococcus aureus [2] = test: Bacteriostatic activity against methicillin-susceptible Staphylococcus aureus ATCC 25923 infected in human keratinocytes assessed as change in bacterial count after 24 hrs; assay type: functional; how it was run: as §1
Staphylococcus aureus [3] = test: Bacteriostatic activity against methicillin-resistant Staphylococcus aureus ATCC 33591 infected in human keratinocytes assessed as change in bacterial count after 24 hrs; assay type: functional
How it was run: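 Primary human skin keratinocytes were grown in defined keratinocyte serum-free medium, infected, then incubated 24 h with increasing extracellular drug concentrations. Response was the change in log10 CFU/mg cell protein versus the post-phagocytosis inoculum, fitted to a Hill equation with slope factor 1. Static concentration (mg/liter, total drug) was taken by graphical interpolation where CFU equalled the original inoculum.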

Staphylococcus aureus [4] = test: Antimicrobial activity against methicillin-susceptible Staphylococcus aureus ATCC 25923 infected in human keratinocytes assessed as bacterial count per mg of cell protein at high extracellular compound concentration after 24 hrs; assay type: functional; how it was run: as §1
Staphylococcus aureus [5] = test: Antimicrobial activity against methicillin-susceptible Staphylococcus aureus ATCC 25923 infected in human keratinocytes assessed as change in bacterial count after 24 hrs; assay type: functional, organism-based; conditions: ATCC 25923, 24 h; how it was run: as §1
Staphylococcus aureus [6] = test: Ratio of MIC for hospital-acquired methicillin-resistant Staphylococcus aureus ATCC 33591 by microdilution method at pH 7.4 to ratio of MIC for hospital-acquired methicillin-resistant Staphylococcus aureus ATCC 33591 by microdilution method at pH 5.5; assay type: functional
How it was run: (§2)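 MICs were determined by broth microdilution at pH 7.4 and pH 5.5. Broth was adjusted before inoculation, and pH was confirmed maintained (±0.1 unit) at the end.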

Staphylococcus aureus [7] = test: Ratio of MIC for beta-lactamase-negative methicillin-susceptible Staphylococcus aureus ATCC 25923 by microdilution method at pH 7.4 to ratio of MIC for beta-lactamase-negative methicillin-susceptible Staphylococcus aureus ATCC 25923 by microdilution method at pH 5.5; assay type: functional
How it was run: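 MICs were measured by broth microdilution, with the broth adjusted to pH 7.4 or pH 5.5 before inoculation. pH was confirmed at the end of the assay to within ±0.1 unit. The value is the fold decrease in MIC between pH 7.4 and pH 5.5.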

Staphylococcus aureus [8] = test: Antimicrobial activity against methicillin-resistant Staphylococcus aureus ATCC 33591 infected in human keratinocytes assessed as bacterial count per mg of cell protein at low extracellular compound concentration after 24 hrs; assay type: functional
How it was run: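 Primary human skin keratinocytes were grown in defined keratinocyte serum-free medium, infected with a postphagocytosis inoculum of 1.5 × 10⁶ to 3.0 × 10⁶ CFU/mg cell protein, then exposed 24 h to increasing extracellular antibiotic concentrations. Change in log10 CFU/mg protein from the inoculum was fitted to a Hill equation with slope 1. E0 and Emax were extrapolated to infinitely low and high concentrations, in total drug mg/liter.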

Staphylococcus aureus [9] = test: Ratio of MIC for hospital-acquired methicillin-resistant Staphylococcus aureus ATCC 33591 by microdilution method at pH 5.5 to MIC for beta-lactamase-negative methicillin-susceptible Staphylococcus aureus ATCC 25923 by microdilution method at pH 5.5; assay type: functional; how it was run: as §2
Staphylococcus aureus [10] = test: microbe, parasite or virus in culture; conditions: ATCC 11632
Staphylococcus aureus [11] = test: Antimicrobial activity against hospital-acquired methicillin-resistant Staphylococcus aureus N4112910 obtained from nasal swap of patient by microdilution method at pH 5.5
Staphylococcus aureus [12] = test: microbe, parasite or virus in culture; conditions: ATCC 25923
Staphylococcus aureus [13] = test: Antimicrobial activity against hospital-acquired vancomycin-intermediate Staphylococcus aureus NRS126 obtained from bloodstream infection of patient by microdilution method at pH 5.5

Structure (SMILES) | log10cfu (Staphylococcus aureus [1]) | Activity (Staphylococcus aureus [2]) [mg/L] | Activity (Staphylococcus aureus [3]) [mg/L] | log10cfu (Staphylococcus aureus [4]) | EC50 (Staphylococcus aureus [5]) [µg/mL] | fold change (FC) (Staphylococcus aureus [6]) | fold change (FC) (Staphylococcus aureus [7]) | log10cfu (Staphylococcus aureus [8]) | fold change (FC) (Staphylococcus aureus [9]) | MIC (Staphylococcus aureus [10]) [µg/mL] | MIC (Staphylococcus aureus [11]) [µg/mL] | MIC (Staphylococcus aureus [12]) [µg/mL] | MIC (Staphylococcus aureus [13]) [µg/mL]
CO[C@@]1(NC(=O)Cc2cccs2)C(=O)N2C(C(=O)O)=C(COC(N)=O)CS[C@@H]21 [CEFOXITIN] | 3.06 | 1.84 | >200 | -0.91 | 0.55 (≈ 1.29 µM) | 512 | 4 | 2.36 | – | – | – | – | –
CO/N=C(\C(=O)N[C@@H]1C(=O)N2C(C(=O)O)=C(CSc3nc(=O)c(O)nn3C)CS[C@H]12)c1csc(N)n1 [CEFTRIAXONE] | 2.44 | 14.8 | >200 | -0.3 | 1.83 (≈ 3.3 µM) | 512 | 16 | 2.09 | 4 | – | – | – | –
CO/N=C(\C(=O)N[C@@H]1C(=O)N2C(C(=O)O)=C(COC(N)=O)CS[C@H]12)c1ccco1 [CEFUROXIME] | 3.23 | 0.26 | 200 | -0.42 | 0.27 (≈ 0.636 µM) | 128 | 16 | 2.75 | 4 | – | – | – | –
CC1=C(C(=O)O)N2C(=O)[C@@H](NC(=O)[C@H](N)c3ccccc3)[C@H]2SC1 [CEPHALEXIN ANHYDROUS] | 3.09 | 200 | – | 0.035 | 0.27 (≈ 0.777 µM) | 16 | 2 | 2.42 | 16 | – | – | – | –
CN[C@H](CC(C)C)C(=O)N[C@H]1C(=O)N[C@@H](CC(N)=O)C(=O)N[C@H]2C(=O)N[C@H]3C(=O)N[C@H](C(=O)N[C@H](C(=O)O)c4cc(O)cc(O)c4-c4cc3ccc4O)[C@H](O)c3ccc(c(Cl)c3)Oc3cc2cc(c3O[C@@H]2O[C@H](CO)[C@@H](O)[C@H](O)[C@H]2O[C@H]2C[C@](C)(N)[C@H](O)[C@H](C)O2)Oc2ccc(cc2Cl)[C@H]1O [VANCOMYCIN] | – | – | – | – | – | – | – | – | – | 0.25 (≈ 0.173 µM) | 0.25 (≈ 0.173 µM) | 0.25 (≈ 0.173 µM) | 0.25 (≈ 0.173 µM)
